In brackets after ≈: the same amount, converted by molar mass.
Columns and labels:
Aspergillus versicolor [1] = test: Antimicrobial activity against Aspergillus versicolor ATCC 10072 after 48 hrs by two-fold serial dilution method; assay type: functional; details: ATCC 10072, 48 h
In short: (§1)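 Two-fold serial broth dilution of compounds, 100 down to 3.125 (six levels). Each was inoculated with fungal suspension at 10^6 CFU/mL in suitable broth and incubated at 37 °C for 48 h. Growth was judged by turbidity to assign the minimum inhibitory concentration.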

Aspergillus flavus [2] = test: Antimicrobial activity against Aspergillus flavus ATCC 9643 assessed as diameter of zone of inhibition at 2 mg/ml after 24 hrs by agar well diffusion method; assay type: functional; details: ATCC 9643, 24 h, read-out: DIZ
In short: (§2)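 Agar well diffusion. Fungi were grown on Sabouraud dextrose agar and bacteria on nutrient agar (peptone, beef extract, NaCl, agar), with the inoculum spread over the medium. Wells were bored and filled with test drug at 2.0 mg/ml in DMSO. Plates sat 1 h at room temperature for diffusion, then 37 °C for 24 h. Inhibition zone diameter (mm, including well) is reported as mean ± SEM.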

Escherichia coli = test: Antimicrobial activity against Escherichia coli ATCC 25922 assessed as diameter of zone of inhibition at 2 mg/ml after 24 hrs by agar well diffusion method; assay type: functional; details: ATCC 25922, 24 h, read-out: DIZ; in short: as §2
Aspergillus versicolor [3] = test: Antimicrobial activity against Aspergillus versicolor ATCC 10072 assessed as diameter of zone of inhibition at 2 mg/ml after 24 hrs by agar well diffusion method; assay type: functional; details: ATCC 10072, 24 h, read-out: DIZ; in short: as §2
Aspergillus fumigatus [4] = test: Antimicrobial activity against Aspergillus fumigatus ATCC 1022 assessed as diameter of zone of inhibition at 2 mg/ml after 24 hrs by agar well diffusion method; assay type: functional; details: ATCC 1022, 24 h, read-out: DIZ; in short: as §2
Candida albicans [5] = test: Antimicrobial activity against Candida albicans ATCC 12031 after 48 hrs by two-fold serial dilution method; assay type: functional; details: ATCC 12031, 48 h; in short: as §1
Aspergillus flavus [6] = test: Antimicrobial activity against Aspergillus flavus ATCC 9643 after 48 hrs by two-fold serial dilution method; assay type: functional; details: ATCC 9643, 48 h; in short: as §1
Candida albicans [7] = test: Antimicrobial activity against Candida albicans ATCC 12031 assessed as diameter of zone of inhibition at 2 mg/ml after 24 hrs by agar well diffusion method; assay type: functional; details: ATCC 12031, 24 h, read-out: DIZ; in short: as §2
Staphylococcus aureus [8] = test: Antimicrobial activity against Staphylococcus aureus ATCC 25923 assessed as diameter of zone of inhibition at 2 mg/ml after 24 hrs by agar well diffusion method; assay type: functional; details: ATCC 25923, 24 h, read-out: DIZ; in short: as §2
Aspergillus fumigatus [9] = test: Antimicrobial activity against Aspergillus fumigatus ATCC 1022 after 48 hrs by two-fold serial dilution method; assay type: functional; details: ATCC 1022, 48 h; in short: as §1
Candida albicans [10] = test: Antimicrobial activity against Candida albicans ATCC 12031 assessed as diameter of zone of inhibition at 20 microg/disc after 24 hrs by agar well diffusion method; assay type: functional; details: ATCC 12031, 24 h, read-out: DIZ
In short: (§3)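 Fungal inoculum spread on Sabouraud dextrose agar. 6 mm wells bored and filled with test drug at 2.0 mg/ml in DMSO (stock-as-added). Plates held 1 h at room temperature for diffusion, then incubated at 37 °C for 24 h. Inhibition zone diameter measured in mm, including well diameter. Reported as mean ± SEM.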

Aspergillus flavus [11] = test: Antimicrobial activity against Aspergillus flavus ATCC 9643 assessed as diameter of zone of inhibition at 20 microg/disc after 24 hrs by agar well diffusion method; assay type: functional; details: ATCC 9643, 24 h, read-out: DIZ; in short: as §3
Aspergillus versicolor [12] = test: Antimicrobial activity against Aspergillus versicolor ATCC 10072 assessed as diameter of zone of inhibition at 20 microg/disc after 24 hrs by agar well diffusion method; assay type: functional; details: ATCC 10072, 24 h, read-out: DIZ; in short: as §3
Aspergillus fumigatus [13] = test: Antimicrobial activity against Aspergillus fumigatus ATCC 1022 assessed as diameter of zone of inhibition at 20 microg/disc after 24 hrs by agar well diffusion method; assay type: functional; details: ATCC 1022, 24 h, read-out: DIZ; in short: as §3
Staphylococcus aureus [14] = test: microbe, parasite or virus in culture; details: ATCC 25923, 24 h, read-out: DIZ

Row | SMILES | MIC (Aspergillus versicolor [1]) [µg/mL] | zone of inhibition at 2000 µg/mL (Aspergillus flavus [2]) [mm] | zone of inhibition at 2000 µg/mL (Escherichia coli) [mm] | zone of inhibition at 2000 µg/mL (Aspergillus versicolor [3]) [mm] | zone of inhibition at 2000 µg/mL (Aspergillus fumigatus [4]) [mm] | MIC (Candida albicans [5]) [µg/mL] | MIC (Aspergillus flavus [6]) [µg/mL] | zone of inhibition at 2000 µg/mL (Candida albicans [7]) [mm] | zone of inhibition at 2000 µg/mL (Staphylococcus aureus [8]) [mm] | MIC (Aspergillus fumigatus [9]) [µg/mL] | zone of inhibition at 20 µg/disc (Candida albicans [10]) [mm] | zone of inhibition at 20 µg/disc (Aspergillus flavus [11]) [mm] | zone of inhibition at 20 µg/disc (Aspergillus versicolor [12]) [mm] | zone of inhibition at 20 µg/disc (Aspergillus fumigatus [13]) [mm] | zone of inhibition at 25 µg/disc (Staphylococcus aureus [14]) [mm]
1 | COc1cc(C)c(Cl)c(C)c1C(=O)C1=NNCC1c1ccccc1[N+](=O)[O-] (centres undefined) | 12.5 (≈ 32.2 µM) | 19 | 9 | 19 | 20 | 25 (≈ 64.5 µM) | 12.5 (≈ 32.2 µM) | 20 | 10 | 12.5 (≈ 32.2 µM) |  |  |  |  | 
2 | Cc1cc(O)c(C2=NNC(c3ccc(N(C)C)cc3)C2)c(C)c1Cl (centres undefined) | 12.5 (≈ 36.4 µM) | 13 | 8 | 13 | 18 | 12.5 (≈ 36.4 µM) | 6.25 (≈ 18.2 µM) | 18 | 12 | 12.5 (≈ 36.4 µM) |  |  |  |  | 
3 | COc1ccc(C2CC(c3c(O)cc(C)c(Cl)c3C)=NN2)cc1 (centres undefined) | 25 (≈ 75.6 µM) | 12 | 8 | 13 | 18 | 50 (≈ 151 µM) | 6.25 (≈ 18.9 µM) | 18 | 11 | 25 (≈ 75.6 µM) |  |  |  |  | 
4 | COc1cc(C2CC(c3c(O)cc(C)c(Cl)c3C)=NN2)cc(OC)c1OC (centres undefined) | 12.5 (≈ 32 µM) | 15 | 9 | 16 | 21 | 12.5 (≈ 32 µM) | 12.5 (≈ 32 µM) | 20 | 10 | 12.5 (≈ 32 µM) |  |  |  |  | 
5 | COc1ccccc1C1CNN=C1C(=O)c1c(OC)cc(C)c(Cl)c1C (centres undefined) | 12.5 (≈ 33.5 µM) | 19 | 8 | 20 | 18 | 12.5 (≈ 33.5 µM) | 6.25 (≈ 16.8 µM) | 21 | 9 | 12.5 (≈ 33.5 µM) |  |  |  |  | 
6 | OC(Cn1cncn1)(Cn1cncn1)c1ccc(F)cc1F [FLUCONAZOLE] | 3.12 (≈ 10.2 µM) |  |  |  |  | 12.5 (≈ 40.8 µM) | 12.5 (≈ 40.8 µM) |  |  | 12.5 (≈ 40.8 µM) | 21 | 21 | 21 | 22 | 
7 | O=C(O)c1cn(C2CC2)c2cc(N3CCNCC3)c(F)cc2c1=O [CIPROFLOXACIN] |  |  |  |  |  |  |  |  |  |  |  |  |  |  | 24
8 | Cc1cc(O)c(C2=NOC(c3ccccc3Cl)C2)c(C)c1Cl (centres undefined) | 12.5 (≈ 37.2 µM) | 20 | 8 | 20 | 21 | 12.5 (≈ 37.2 µM) | 12.5 (≈ 37.2 µM) | 23 | 11 | 6.25 (≈ 18.6 µM) |  |  |  |  | 
9 | COc1ccc(C2CC(c3c(O)cc(C)c(Cl)c3C)=NN2)cc1OC (centres undefined) | 12.5 (≈ 34.6 µM) | 17 | 8 | 16 | 21 | 12.5 (≈ 34.6 µM) | 25 (≈ 69.3 µM) | 20 | 11 | 12.5 (≈ 34.6 µM) |  |  |  |  | 
10 | COc1ccc(C2CC(c3c(O)cc(C)c(Cl)c3C)=NO2)cc1OC (centres undefined) | 12.5 (≈ 34.5 µM) | 15 | 9 | 14 | 15 | 12.5 (≈ 34.5 µM) | 12.5 (≈ 34.5 µM) | 21 | 10 | 6.25 (≈ 17.3 µM) |  |  |  |  | 
11 | COc1ccc(C2CC(c3c(O)cc(C)c(Cl)c3C)=NO2)cc1 (centres undefined) | 25 (≈ 75.3 µM) | 16 | 8 | 15 | 16 | 12.5 (≈ 37.7 µM) | 6.25 (≈ 18.8 µM) | 22 | 11 | 25 (≈ 75.3 µM) |  |  |  |  | 
12 | Cc1cc(O)c(C2=NNC(c3cccc(O)c3)C2)c(C)c1Cl (centres undefined) | 6.25 (≈ 19.7 µM) | 21 | 9 | 21 | 20 | 12.5 (≈ 39.5 µM) | 3.12 (≈ 9.86 µM) | 23 | 11 | 12.5 (≈ 39.5 µM) |  |  |  |  | 
13 | Cc1cc(O)c(C2=NOC(c3ccc(Cl)cc3)C2)c(C)c1Cl (centres undefined) | 12.5 (≈ 37.2 µM) | 20 | 7 | 21 | 20 | 12.5 (≈ 37.2 µM) | 12.5 (≈ 37.2 µM) | 22 | 12 | 6.25 (≈ 18.6 µM) |  |  |  |  | 
14 | Cc1cc(O)c(C2=NOC(c3ccccc3)C2)c(C)c1Cl (centres undefined) | 25 (≈ 82.8 µM) | 15 | 8 | 17 | 21 | 25 (≈ 82.8 µM) | 6.25 (≈ 20.7 µM) | 22 | 11 | 12.5 (≈ 41.4 µM) |  |  |  |  | 
15 | COc1cc(C)c(Cl)c(C)c1C(=O)C1=NNCC1c1ccccc1 (centres undefined) | 12.5 (≈ 36.5 µM) | 21 | 8 | 19 | 20 | 25 (≈ 72.9 µM) | 6.25 (≈ 18.2 µM) | 19 | 10 | 6.25 (≈ 18.2 µM) |  |  |  |  | 
